Drawing on ChEMBL document CHEMBL3046428, “Isolation, characterization and antifungal activity of major constituents of the Himalayan lichen Parmelia reticulata Tayl” (2011), this text covers inhibition and EC50 for one compound.

Converted amounts (≈) assume the structure as drawn.

Common to all, as to format: functional
The test system of assay [1] is Pythium aphanidermatum. Nature of the assay: Antifungal activity against Pythium aphanidermatum assessed as growth inhibition at 7.25 ug/ml by poisoned food technique. In short, it runs like this:
(§1)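 Poisoned-food assay on potato dextrose agar: test material is dissolved and diluted in acetone and mixed into the medium before pouring, with an acetone-only control. A 5 mm mycelial disk is cut from the growing edge of a 2-week-old colony and placed inoculum-down at the plate centre. Plates are incubated at 28 °C until control growth is nearly complete. Colony diameter is measured, and % inhibition = (C−T)/C×100. Four replicates give the mean.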

The subject of assay [2] is Pythium aphanidermatum. The experiment in a line: Antifungal activity against Pythium aphanidermatum assessed as growth inhibition at 15.50 ug/ml by poisoned food technique. A digest of the protocol:
as §1

For assay [3], the system named is Pythium aphanidermatum. The experiment in a line: Antifungal activity against Pythium aphanidermatum assessed as growth inhibition at 31 ug/ml by poisoned food technique. In short, it runs like this: as §1
For assay [4], the system named is Fusarium udum. The experiment in a line: Antifungal activity against Fusarium udum assessed as growth inhibition at 7.25 ug/ml by poisoned food technique. A digest of the protocol: as §1
The subject of assay [5] is Fusarium udum. The experiment in a line: Antifungal activity against Fusarium udum assessed as growth inhibition at 15.50 ug/ml by poisoned food technique. In short, it runs like this:
as §1

Assay [6] deals with Fusarium udum. Nature of the assay: Antifungal activity against Fusarium udum assessed as growth inhibition at 31 ug/ml by poisoned food technique. A digest of the protocol:
as §1

The test system of assay [7] is Macrophomina phaseolina. Nature of the assay: Antifungal activity against Rhizoctonia bataticola assessed as growth inhibition at 7.25 ug/ml by poisoned food technique. A digest of the protocol:
as §1

Assay [8] relates to Macrophomina phaseolina. The experiment in a line: Antifungal activity against Rhizoctonia bataticola assessed as growth inhibition at 15.50 ug/ml by poisoned food technique. In short, it runs like this:
as §1

The subject of assay [9] is Macrophomina phaseolina. The experiment in a line: Antifungal activity against Rhizoctonia bataticola assessed as growth inhibition at 31 ug/ml by poisoned food technique. In short, it runs like this: as §1
Assay [10] has as its system Rhizoctonia solani. The experiment in a line: Antifungal activity against Rhizoctonia solani assessed as growth inhibition at 7.25 ug/ml by poisoned food technique. In short, it runs like this:
as §1

Assay [11] has as its system Rhizoctonia solani. Nature of the assay: Antifungal activity against Rhizoctonia solani assessed as growth inhibition at 15.50 ug/ml by poisoned food technique. A digest of the protocol: as §1
In assay [12] the test system is Rhizoctonia solani. Nature of the assay: Antifungal activity against Rhizoctonia solani assessed as growth inhibition at 31 ug/ml by poisoned food technique. In short, it runs like this:
as §1

For assay [13], the system named is Athelia rolfsii. Nature of the assay: Antifungal activity against Athelia rolfsii assessed as growth inhibition at 7.25 ug/ml by poisoned food technique. Conditions: Agroathelia rolfsii. A digest of the protocol: as §1
Assay [14] concerns Athelia rolfsii. The experiment in a line: Antifungal activity against Athelia rolfsii assessed as growth inhibition at 15.50 ug/ml by poisoned food technique. The note with it: Agroathelia rolfsii. A digest of the protocol: as §1
Assay [15] has as its system Athelia rolfsii. Nature of the assay: Antifungal activity against Athelia rolfsii assessed as growth inhibition at 31 ug/ml by poisoned food technique. The note with it: Agroathelia rolfsii. A digest of the protocol: as §1
The test system of assay [16] is Globisporangium debaryanum. Nature of the assay: Antifungal activity against Pythium debaryanum assessed as growth inhibition by poisoned food technique. Conditions: read-out: ED50 (the source's name). In short, it runs like this: (§2)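 ED50 from poisoned-food growth inhibition on PDA at 250, 125 and 62.5 μg/mL in medium, with an acetone control. Plates were inoculated with a 5 mm mycelial disc, incubated at 28 °C, and colony diameter was measured in quadruplicate. Percent inhibition was corrected by Abbott's formula, using a correction factor from the 9 cm dish diameter, and ED50 (μg/mL) was derived by probit analysis.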

The subject of assay [17] is Pythium aphanidermatum. Nature of the assay: Antifungal activity against Pythium aphanidermatum assessed as growth inhibition by poisoned food technique. The note with it: read-out: ED50 (the source's name). In short, it runs like this:
as §2

The subject of assay [18] is Fusarium udum. Nature of the assay: Antifungal activity against Fusarium udum assessed as growth inhibition by poisoned food technique. The note with it: read-out: ED50 (the source's name). A digest of the protocol: as §2
Assay [19] has as its system Macrophomina phaseolina. The experiment in a line: Antifungal activity against Rhizoctonia bataticola assessed as growth inhibition by poisoned food technique. Conditions: read-out: ED50 (the source's name). A digest of the protocol:
as §2

For assay [20], the system named is Rhizoctonia solani. The experiment in a line: Antifungal activity against Rhizoctonia solani assessed as growth inhibition by poisoned food technique. Conditions: read-out: ED50 (the source's name). A digest of the protocol:
as §2

Assay [21] concerns Athelia rolfsii. Nature of the assay: Antifungal activity against Athelia rolfsii assessed as growth inhibition by poisoned food technique. The note with it: Agroathelia rolfsii; read-out: ED50 (the source's name). In short, it runs like this: as §2
For assay [22], the system named is Globisporangium debaryanum. Nature of the assay: Antifungal activity against Pythium debaryanum assessed as growth inhibition at 7.25 ug/ml by poisoned food technique. A digest of the protocol: as §1
Assay [23] deals with Globisporangium debaryanum. Nature of the assay: Antifungal activity against Pythium debaryanum assessed as growth inhibition at 15.50 ug/ml by poisoned food technique. A digest of the protocol: as §1
Assay [24] relates to Globisporangium debaryanum. Nature of the assay: Antifungal activity against Pythium debaryanum assessed as growth inhibition at 31 ug/ml by poisoned food technique. A digest of the protocol: as §1

On to `CCCCC(O)(Cn1cncn1)c1ccc(Cl)cc1Cl` (centres undefined) [HEXACONAZOLE], for which the inhibition at 7.25 µg/mL with Pythium aphanidermatum [1] came out at 14.1%; in the assay on Fusarium udum [4], 18.6%; with Macrophomina phaseolina [7] it was 60.1%; in the assay with Rhizoctonia solani [10], 20.6%; with Athelia rolfsii [13] it was 28.2%; in assay [22], 11.1%. Also, the inhibition at 15.5 µg/mL in the assay on Pythium aphanidermatum [2] stood at 32.7%; in the assay with Fusarium udum [5] it was 23.7%; with Macrophomina phaseolina [8] it was 73.2%; in the assay with Rhizoctonia solani [11], 38.2%; with Athelia rolfsii [14], 45.3%; in assay [23] it was 26.3%. Besides, the inhibition at 31 µg/mL is 65.3% in the assay on Pythium aphanidermatum [3]; 70% in the assay on Fusarium udum [6]; 87% in the assay on Macrophomina phaseolina [9]; 72.6% in the assay on Rhizoctonia solani [12]; 90.7% in the assay with Athelia rolfsii [15]; 59.2% in [24]. The EC50 was 25.9 µg/mL (≈ 82.5 µM) in assay [16]; 22.1 µg/mL (≈ 70.2 µM) in the assay on Pythium aphanidermatum [17]; 22 µg/mL (≈ 70 µM) with Fusarium udum [18]; 4.4 µg/mL (≈ 14 µM) in the assay with Macrophomina phaseolina [19]; 18.3 µg/mL (≈ 58.2 µM) with Rhizoctonia solani [20]; 13.4 µg/mL (≈ 42.7 µM) with Athelia rolfsii [21].

The inhibition is how much of the control response was suppressed.
